Drawing on ChEMBL document CHEMBL4312042, “In Silico Discovery of JMJD6 Inhibitors for Cancer Treatment” (ACS Med Chem Lett, 2019), this text covers inhibition, IC50 and Activity for five compounds.

Activity calls are given as the source filed them. No cut-off for these calls is given here.

For data set [1], the target named is T1, Bifunctional arginine demethylase and lysyl-hydroxylase JMJD6 (Homo sapiens, UniProt Q6NYC1). The data set can be described thus: Inhibition of His-tagged JMJD6 (unknown origin) expressed in Escherichia coli BL21 (DE3) assessed as increase in H4 arginine 3 symmetrical dimethylation (H4R3me2s) content at 10 uM using core histone as substrate preincubated with enzyme for 10 mins followed by incubation with substrate for 1 hr by immunoblotting analysis. The method in brief: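 Purified bacterially expressed JMJD6 incubated with core histones, with or without compound at 10 μM; product analysed by immunoblot for H4R3me2s with total histone H4 probed alongside.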
(Immunoblotting shows a protein as a band on a membrane.)

Data set [2] has as its target T1, Bifunctional arginine demethylase and lysyl-hydroxylase JMJD6. Nature of the data set: Inhibition of His-tagged JMJD6 (unknown origin) expressed in Escherichia coli BL21 (DE3) assessed as decrease in demethylase activity by measuring release of formaldehyde using core histone as substrate preincubated with enzyme for 10 mins followed by incubation with substrate for 1 hr measured following 2 hrs incubation with ammonium acetate/acetoacetanilide by fluorescence based analysis. The method in brief: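 Bacterially expressed, purified JMJD6 mixed with core histones, with or without inhibitor across a concentration series; demethylation read as formaldehyde release; IC50 derived from the series; experiment run three times.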

The target of data set [3] is T2, Lysine-specific demethylase 3A (Homo sapiens) (UniProt Q9Y4C1).
T2 sequence (whole entry): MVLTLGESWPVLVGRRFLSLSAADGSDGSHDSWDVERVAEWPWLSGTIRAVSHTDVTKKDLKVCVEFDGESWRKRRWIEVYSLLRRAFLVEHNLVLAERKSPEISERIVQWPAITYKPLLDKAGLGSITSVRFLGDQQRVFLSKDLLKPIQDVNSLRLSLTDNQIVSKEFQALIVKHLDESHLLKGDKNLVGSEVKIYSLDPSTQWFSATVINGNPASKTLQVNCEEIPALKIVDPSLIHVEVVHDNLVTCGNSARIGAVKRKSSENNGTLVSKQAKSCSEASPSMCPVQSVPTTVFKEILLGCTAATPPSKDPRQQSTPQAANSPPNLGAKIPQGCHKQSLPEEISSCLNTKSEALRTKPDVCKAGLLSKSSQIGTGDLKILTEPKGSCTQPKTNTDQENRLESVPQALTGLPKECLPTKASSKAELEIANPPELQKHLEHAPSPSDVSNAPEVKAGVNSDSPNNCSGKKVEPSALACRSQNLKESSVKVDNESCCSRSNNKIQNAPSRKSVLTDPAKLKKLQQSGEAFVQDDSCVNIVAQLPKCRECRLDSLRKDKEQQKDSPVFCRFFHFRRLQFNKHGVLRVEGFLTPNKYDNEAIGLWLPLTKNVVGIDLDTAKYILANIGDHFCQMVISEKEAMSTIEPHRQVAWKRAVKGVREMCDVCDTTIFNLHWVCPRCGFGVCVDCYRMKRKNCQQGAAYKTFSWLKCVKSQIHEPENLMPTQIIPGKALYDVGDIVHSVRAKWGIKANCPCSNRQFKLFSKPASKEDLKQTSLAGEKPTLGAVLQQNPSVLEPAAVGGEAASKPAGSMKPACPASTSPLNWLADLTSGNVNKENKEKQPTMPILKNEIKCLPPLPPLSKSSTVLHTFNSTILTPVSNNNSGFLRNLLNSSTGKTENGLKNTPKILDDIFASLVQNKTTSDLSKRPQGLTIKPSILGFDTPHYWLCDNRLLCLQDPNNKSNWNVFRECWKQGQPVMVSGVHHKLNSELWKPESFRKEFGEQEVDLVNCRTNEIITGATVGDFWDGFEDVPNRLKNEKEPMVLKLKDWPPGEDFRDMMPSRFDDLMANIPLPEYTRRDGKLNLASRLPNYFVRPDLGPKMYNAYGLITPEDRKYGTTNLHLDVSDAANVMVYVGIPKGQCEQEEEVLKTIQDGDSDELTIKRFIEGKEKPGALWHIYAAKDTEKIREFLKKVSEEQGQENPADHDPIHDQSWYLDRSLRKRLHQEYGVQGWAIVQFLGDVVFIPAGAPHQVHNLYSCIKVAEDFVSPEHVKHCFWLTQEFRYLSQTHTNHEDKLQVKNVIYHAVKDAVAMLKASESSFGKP
The data set can be described thus: Inhibition of Flag-tagged KDM3A (unknown origin) expressed in Escherichia coli BL21 (DE3) assessed as formaldehyde release using core histone as substrate preincubated with enzyme for 10 mins followed by incubation with substrate for 1 hr measured following 2 hrs incubation with ammonium acetate/acetoacetanilide by fluorescence based analysis.

Data set [4] concerns the target Histone lysine demethylase PHF8 (Homo sapiens) (UniProt Q9UPP1). The data set can be described thus: Inhibition of Flag-tagged PHF8 (unknown origin) expressed in Escherichia coli BL21 (DE3) assessed as formaldehyde release using core histone as substrate preincubated with enzyme for 10 mins followed by incubation with substrate for 1 hr measured following 2 hrs incubation with ammonium acetate/acetoacetanilide by fluorescence based analysis.

In data set [5] the target is T3, Lysine-specific demethylase 4C (Homo sapiens) (UniProt Q9H3R0).
T3 sequence (whole entry): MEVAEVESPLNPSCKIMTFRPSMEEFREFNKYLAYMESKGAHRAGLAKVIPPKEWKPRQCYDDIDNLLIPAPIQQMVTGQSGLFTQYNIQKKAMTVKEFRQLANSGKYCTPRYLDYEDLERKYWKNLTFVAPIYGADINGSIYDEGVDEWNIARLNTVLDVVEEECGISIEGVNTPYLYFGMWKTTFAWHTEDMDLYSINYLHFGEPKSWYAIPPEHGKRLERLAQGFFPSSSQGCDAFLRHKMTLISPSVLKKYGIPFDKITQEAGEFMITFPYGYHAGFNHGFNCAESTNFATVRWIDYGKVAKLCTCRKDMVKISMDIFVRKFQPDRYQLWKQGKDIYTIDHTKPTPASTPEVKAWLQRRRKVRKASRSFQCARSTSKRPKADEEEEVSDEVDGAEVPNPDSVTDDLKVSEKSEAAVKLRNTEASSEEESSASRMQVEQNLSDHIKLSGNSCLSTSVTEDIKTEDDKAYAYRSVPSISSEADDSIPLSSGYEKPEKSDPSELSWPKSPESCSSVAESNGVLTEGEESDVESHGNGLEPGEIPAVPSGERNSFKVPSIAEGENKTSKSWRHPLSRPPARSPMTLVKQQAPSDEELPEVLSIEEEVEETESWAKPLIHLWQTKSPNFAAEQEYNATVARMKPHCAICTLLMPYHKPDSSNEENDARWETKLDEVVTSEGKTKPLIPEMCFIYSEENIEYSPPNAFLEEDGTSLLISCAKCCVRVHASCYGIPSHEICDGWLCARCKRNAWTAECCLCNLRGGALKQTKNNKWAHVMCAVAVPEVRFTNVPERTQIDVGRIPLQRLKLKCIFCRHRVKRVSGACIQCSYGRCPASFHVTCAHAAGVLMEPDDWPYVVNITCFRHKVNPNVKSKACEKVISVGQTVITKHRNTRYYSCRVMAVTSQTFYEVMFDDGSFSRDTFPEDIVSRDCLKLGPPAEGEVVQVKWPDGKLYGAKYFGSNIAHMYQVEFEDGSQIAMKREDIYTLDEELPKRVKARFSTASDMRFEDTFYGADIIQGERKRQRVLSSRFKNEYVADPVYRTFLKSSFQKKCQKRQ
Nature of the data set: Inhibition of Flag-tagged KDM4C (unknown origin) expressed in Escherichia coli BL21 (DE3) assessed as formaldehyde release using core histone as substrate preincubated with enzyme for 10 mins followed by incubation with substrate for 1 hr measured following 2 hrs incubation with ammonium acetate/acetoacetanilide by fluorescence based analysis.

Data set [6] has as its system L02. The data set can be described thus: Cytotoxicity in human LO2 cells assessed as reduction in cell proliferation incubated for 72 hrs by CellTiter 96 AQueous one solution cell proliferation assay. Particulars: l02, 72 h. Type of data set: cell-based.
Data set [7] deals with Lysine-specific demethylase 5C (Homo sapiens) (UniProt P41229). Nature of the data set: Inhibition of Flag-tagged KDM5C (unknown origin) expressed in Escherichia coli BL21 (DE3) assessed as formaldehyde release using core histone as substrate preincubated with enzyme for 10 mins followed by incubation with substrate for 1 hr measured following 2 hrs incubation with ammonium acetate/acetoacetanilide by fluorescence based analysis.

Data set [8] deals with T1, Bifunctional arginine demethylase and lysyl-hydroxylase JMJD6. Nature of the data set: Inhibition of JMJD6 in human HeLa cells assessed as H4R3me2S level at 10 uM incubated for 6 hrs by immunoblotting analysis. It is filed as cell-based. The method in brief: (§1)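 HeLa cells treated with or without compound at 10 μM for 6 h; lysates immunoblotted for H4R3me2s and HSP70R469me1.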

For data set [9] the target is unchanged. Nature of the data set: Binding affinity to immobilized His-tagged JMJD6 (unknown origin) expressed in Escherichia coli BL21 (DE3) by biacore-binding assay. In general terms: Surface plasmon resonance follows binding to a sensor surface in real time, without labels.
For data set [10] the target is unchanged. Nature of the data set: Inhibition of JMJD6 in human HeLa cells assessed as increase in HSP70R469me1 level at 10 uM incubated for 6 hrs by immunoblotting analysis. Type of data set: cell-based. The method in brief:
as §1

Chain of Histone lysine demethylase PHF8 (Homo sapiens) (Q9UPP1 whole entry): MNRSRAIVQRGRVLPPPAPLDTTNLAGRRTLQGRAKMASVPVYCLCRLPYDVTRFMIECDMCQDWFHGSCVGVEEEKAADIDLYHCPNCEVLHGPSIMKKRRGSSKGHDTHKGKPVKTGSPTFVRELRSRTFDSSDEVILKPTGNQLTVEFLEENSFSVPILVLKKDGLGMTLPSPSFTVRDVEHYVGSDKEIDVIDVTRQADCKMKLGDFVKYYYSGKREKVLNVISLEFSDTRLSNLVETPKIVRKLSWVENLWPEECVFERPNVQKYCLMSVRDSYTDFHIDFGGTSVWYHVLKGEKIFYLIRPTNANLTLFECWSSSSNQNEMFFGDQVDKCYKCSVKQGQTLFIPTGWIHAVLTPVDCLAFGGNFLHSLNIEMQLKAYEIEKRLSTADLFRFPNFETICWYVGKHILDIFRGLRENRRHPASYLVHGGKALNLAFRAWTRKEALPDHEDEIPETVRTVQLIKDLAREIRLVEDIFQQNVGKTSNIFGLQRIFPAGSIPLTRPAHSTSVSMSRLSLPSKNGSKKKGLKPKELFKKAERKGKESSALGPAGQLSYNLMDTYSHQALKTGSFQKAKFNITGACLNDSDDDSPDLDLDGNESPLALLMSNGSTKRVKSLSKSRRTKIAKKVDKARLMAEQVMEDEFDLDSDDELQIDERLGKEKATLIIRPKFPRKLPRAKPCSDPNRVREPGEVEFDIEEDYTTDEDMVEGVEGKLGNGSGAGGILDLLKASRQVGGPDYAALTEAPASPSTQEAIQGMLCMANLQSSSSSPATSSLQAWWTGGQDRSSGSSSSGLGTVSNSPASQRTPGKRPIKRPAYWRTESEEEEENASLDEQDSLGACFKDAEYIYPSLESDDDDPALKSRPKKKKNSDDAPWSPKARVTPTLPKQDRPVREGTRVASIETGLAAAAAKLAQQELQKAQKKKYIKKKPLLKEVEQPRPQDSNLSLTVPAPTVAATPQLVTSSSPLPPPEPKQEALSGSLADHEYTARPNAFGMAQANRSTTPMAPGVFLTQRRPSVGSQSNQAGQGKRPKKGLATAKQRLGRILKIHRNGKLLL
Chain of Lysine-specific demethylase 5C (Homo sapiens) (P41229 whole entry): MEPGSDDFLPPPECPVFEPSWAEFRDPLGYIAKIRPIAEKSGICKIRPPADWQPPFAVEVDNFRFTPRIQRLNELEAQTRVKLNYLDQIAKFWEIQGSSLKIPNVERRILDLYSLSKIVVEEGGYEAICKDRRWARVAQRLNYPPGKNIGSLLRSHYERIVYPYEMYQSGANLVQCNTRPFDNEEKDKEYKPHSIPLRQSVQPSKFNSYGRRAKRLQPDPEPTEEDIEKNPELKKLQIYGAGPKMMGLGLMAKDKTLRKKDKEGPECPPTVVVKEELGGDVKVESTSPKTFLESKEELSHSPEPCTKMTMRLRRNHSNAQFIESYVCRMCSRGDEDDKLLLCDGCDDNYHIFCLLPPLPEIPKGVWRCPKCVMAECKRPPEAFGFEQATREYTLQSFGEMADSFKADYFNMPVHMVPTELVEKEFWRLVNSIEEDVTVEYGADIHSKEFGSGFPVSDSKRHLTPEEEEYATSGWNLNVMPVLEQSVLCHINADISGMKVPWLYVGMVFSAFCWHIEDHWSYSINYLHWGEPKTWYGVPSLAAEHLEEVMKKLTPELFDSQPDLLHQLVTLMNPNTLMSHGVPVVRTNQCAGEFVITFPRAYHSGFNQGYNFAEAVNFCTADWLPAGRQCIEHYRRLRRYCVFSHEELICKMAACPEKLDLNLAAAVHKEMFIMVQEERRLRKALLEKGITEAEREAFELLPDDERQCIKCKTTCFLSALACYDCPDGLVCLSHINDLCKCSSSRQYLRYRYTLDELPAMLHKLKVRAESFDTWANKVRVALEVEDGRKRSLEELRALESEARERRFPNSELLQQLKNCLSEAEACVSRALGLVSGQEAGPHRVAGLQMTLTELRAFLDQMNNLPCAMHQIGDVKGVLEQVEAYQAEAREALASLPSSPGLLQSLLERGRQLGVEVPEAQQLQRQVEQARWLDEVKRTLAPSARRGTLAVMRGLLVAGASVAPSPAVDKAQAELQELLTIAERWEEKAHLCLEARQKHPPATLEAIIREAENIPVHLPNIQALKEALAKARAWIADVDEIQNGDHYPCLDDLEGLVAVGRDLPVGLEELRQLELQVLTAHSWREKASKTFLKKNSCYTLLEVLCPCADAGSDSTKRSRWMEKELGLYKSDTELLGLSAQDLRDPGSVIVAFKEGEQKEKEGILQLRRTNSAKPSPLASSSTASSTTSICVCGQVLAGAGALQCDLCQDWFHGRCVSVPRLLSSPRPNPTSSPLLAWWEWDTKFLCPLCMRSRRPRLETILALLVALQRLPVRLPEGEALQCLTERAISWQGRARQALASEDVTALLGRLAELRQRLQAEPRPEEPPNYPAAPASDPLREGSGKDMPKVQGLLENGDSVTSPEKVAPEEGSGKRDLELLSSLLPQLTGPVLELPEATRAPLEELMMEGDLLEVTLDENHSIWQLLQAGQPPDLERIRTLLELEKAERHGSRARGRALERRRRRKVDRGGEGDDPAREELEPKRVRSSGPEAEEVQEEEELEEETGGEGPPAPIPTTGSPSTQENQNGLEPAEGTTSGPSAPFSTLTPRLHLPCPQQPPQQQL

For `COCCN1CCOc2nc3c(C)cccc3cc2C1`, in data set [1], the inhibition result was “Active”.
Still for that read-out and setting: to `COCCn1cc(OC(C)=O)c2c1nc(C)n1c3ccccc3nc21` belongs “Active”.
What is called IC50 is the concentration that gives 50% inhibition. In the case of `Cc1ccc2oc(=O)c(-c3nc4cnccc4[nH]3)cc2c1`, in data set [2], the half-inhibitory concentration (IC50) was found to be 220 nM. The inhibition entry in data set [3], in data set [4], in data set [5], in data set [7] and in data set [8] was “inactive” each time. Besides, the inhibition entry in data set [1] and in data set [10] was “Active” in each case. In data set [6], the Activity entry is “Non-Toxic”. Moreover, the result in data set [9] was Active.
Turning to `CCOC(=O)c1csc(NC(=O)c2cc(C)on2)n1`, in data set [1], the inhibition entry was “Active”.
Still for that read-out and setting: to `COc1ccc2oc(=O)c(-c3csc(C)n3)cc2c1` belongs “Active”.
